Shown is part of a subset that was picked to be rich in hits.
ROMK primary – modulators of human ROMK potassium channel | P48048 | Tet-inducible ROMK, thallium flux fluorescence; actives lie on both sides | B-score at 10 µM | 2% of 130,000 active;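 active means signal ratio slope over the read window, or its plate-corrected B-score, at least 3 SD from the plate mean, either direction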;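 further: B-score of the F/F0 ratio slope over 7 to 12 s after thallium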
Target sequence (P48048 whole entry, looked up): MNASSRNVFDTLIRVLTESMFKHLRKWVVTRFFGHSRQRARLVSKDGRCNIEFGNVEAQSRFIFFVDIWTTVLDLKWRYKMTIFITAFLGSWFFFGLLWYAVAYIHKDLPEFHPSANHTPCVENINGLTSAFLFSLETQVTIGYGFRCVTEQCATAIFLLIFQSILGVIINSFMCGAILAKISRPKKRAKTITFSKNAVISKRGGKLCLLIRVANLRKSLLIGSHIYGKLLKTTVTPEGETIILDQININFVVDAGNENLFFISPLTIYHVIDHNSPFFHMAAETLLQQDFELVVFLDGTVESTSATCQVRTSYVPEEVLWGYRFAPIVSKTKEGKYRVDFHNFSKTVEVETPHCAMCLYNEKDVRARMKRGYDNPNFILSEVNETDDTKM
Biofilm kill mix – mixture kills Candida albicans biofilm cells. C. albicans biofilm persisters + clotrimazole, fluorescence viability; primary screen in compound mixtures of four per well. inhibition, % at 7.6 µM. 0.02% of 120,000 active;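 active means inhibition above 30.3% in the primary screen of four-compound pools, then above 30% when the compound was retested; inconclusive means passed the primary limit but could not be retested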;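 further: compounds exposed to preformed 24 h biofilms for 48 h; 0% = untreated biofilm control and 100% = clotrimazole plus chlorhexidine kill blank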
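Test system: C. albicans biofilms. Buffer or medium: RPMI/MOPS medium, pH 7.0. Timing: 48 h compound exposure at 37 °C. Technique: Alamar Blue fluorescence. Evaluation: percent inhibition of biofilm viability.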
ROMK hit retest – retested hit modulating human ROMK potassium channel; shares compounds with ROMK primary; ROMK thallium flux, fluorescence ratio; stronger effect = lower value; normalized thallium flux (F/F0 slope) at 10 µM; 54% of 3,000 active; AID 1917;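 active means Flux at 10 µM at least 3 SD below or above vehicle control mean in one or both replicates; inconclusive means no clear call, values can overlap the other calls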
The depositor's hits bear a star; ? = inconclusive; · = not tested or not shown.

SMILES | ROMK primary | Biofilm kill mix | ROMK hit retest
COC(=O)[C@@]1(Cc2ccc(F)cc2)[C@H]2c3cc(C(=O)N(C)C)n(Cc4ccc(OC)c(OC)c4)c3C[C@H]2CN1C(=O)c1ccccc1 | -3.5* | 13 | 0.057*
Cc1oc2c(c1C(=O)c1ccccc1)C(=O)C(=O)c1ccccc1-2 | · | · | ?
COC(=O)N/N=C/c1ccc(OS(=O)(=O)c2ccc(C)cc2)c(OC)c1 | -0.59 | 22 | ·
Cc1ccccc1NC(=S)N(Cc1ccco1)C(C)c1ccccn1 (stereo unspecified) | 0.036 | 14 | ·
CCOC(=O)CCC(=O)Nc1cccc([N+](=O)[O-])c1 | 1.2 | 21 | ·
CCOC(=O)N1CCN(C(=O)c2cc3c(=O)[nH]c4ccccc4c3s2)CC1 | 0.6 | · | ·
O=C(OCC#CCSc1nnc(-c2ccccc2)o1)c1cccs1 | -2.6 | · | 0.058*
COc1ccccc1N(C(=O)c1snc(C(N)=O)c1N)C(C(=O)NCCC(C)C)c1ccco1 (stereo unspecified) | -1.1 | · | ·
O=C1c2ccccc2NC(c2cccc(Cl)c2)N1N=C1CCCCCC1 (stereo unspecified) | -0.0092 | · | ·
Cc1[nH]c2ccccc2c1C(=O)CSc1ccc(F)cc1 | 0.4 | 9 | ·
COc1ccc(C(=O)Cn2nnc(-c3ccccc3NC(=O)C3CCCCC3)n2)cc1 | -0.83 | · | ·
O=C(CCn1c(=O)oc2ccccc21)N1CCN(C(c2ccccc2)c2ccccc2)CC1 | -2.8* | · | 0.059*
Cc1ccc(C(C(=O)NC2CCCCC2)N(Cc2ccco2)C(=O)Cc2c[nH]c3ccccc23)o1 (stereo unspecified) | · | · | ?
FC(F)(F)c1cccc(NC(=S)NCCN2CCOCC2)c1 | · | 0 | ·
COc1cc(NC(C)CCCN)c2ncccc2c1Oc1ccccc1 (stereo unspecified) | -3.6* | 16 | 0.065*
Cc1ccc[n+](CC(=O)c2ccc(NC(=O)c3ccccc3)cc2)c1 | 0.15 | -2 | ·
Cc1ccc(CNC(=O)Cc2ccc(-n3cccc3)cc2)cc1 | 2.5 | 15 | ·
Cc1ccc(C(C)C)c(OCc2nn(CC(=O)c3ccc(Cl)cc3)c3[n+]2CCCCC3)c1 | -7.5* | 10 | 0.049*
O=c1[nH]c(Nc2ccccc2)cc2ccccc12 | -3.3* | · | 0.064*
O=C1CCC(C(=O)OCc2ccccc2)N1 (stereo unspecified) | 0.3 | · | ·
CC(=O)c1ccc(Nc2cc(C)nc3c(C)cccc23)cc1 | 4.2* | 24 | 0.087
COc1ccc(F)cc1CN1CCN(C(=O)CCC(=O)Nc2nnc(C(C)C)s2)CC1 | 0.002 | · | ·
CC(=O)Nc1ccc(S(=O)(=O)NNC(=O)c2cc3c4ccccc4n(C)c3s2)cc1 | 0.054 | · | ·
CC1CCN(CCCNC(=O)c2ccc3c(=O)n(Cc4ccc(Cl)cc4)c(=S)[nH]c3c2)CC1 | -2.7* | 8 | 0.061*
OCC(Cc1ccccc1)Nc1c2ccccc2nc2ccccc12 (stereo unspecified) | -6.4* | -2 | 0.041*
SMILES | ROMK primary | Biofilm kill mix | ROMK hit retest
CC1CCN(c2cc(N)c(Cl)cc2[N+](=O)[O-])CC1 | · | · | 0.069*
CCCN1CCN(CCCNC(=S)Nc2ccc(F)cc2)CC1 | · | 2 | ·
CCCCNC(=S)N1CCN(C(c2ccccc2)c2ccccc2)CC1 | 0.27 | -2 | ·
O=S(=O)(c1ccc(Oc2ccc(Cl)cc2)c(S(=O)(=O)N2CCCCC2)c1)N1CCCCC1 | · | · | 0.064*
CCOC(=O)c1c(C)[nH]c(C(=O)COC(=O)c2ccc(O)cc2)c1C | · | 16 | ·
Cc1cc(NCc2ccccn2)n2ncc(-c3ccccc3)c2n1 | · | 18 | ·
CN(C)Cc1cc2ccccc2c2c1COC2 | · | 24 | ·
COC(=O)c1c(NC(=O)CSc2nnc(-c3ccco3)n2Cc2ccccc2)sc(C)c1C | -3.1* | · | 0.065*
O=C(Cn1nc(CNc2ccc(Cl)cc2)[n+]2c1CCCCC2)c1ccccc1 | · | 23 | ·
O=C(NC1=NCCS1)NC12CC3CC(CC(C3)C1)C2 | · | · | 0.066*
Oc1ccccc1-c1nc(NCCN2CCOCC2)c2ccccc2n1 | -3.7* | · | 0.073
Cn1c(=O)c2c(nc(NCCCO)n2Cc2cccc(C(F)(F)F)c2)n(C)c1=O | -0.013 | · | ·
COc1ccc(C(=O)N2c3ccccc3C=CC2C#N)cc1 (stereo unspecified) | · | 18 | ·
CCCS(=O)(=O)N1CCN(Cc2c[nH]c3ccccc23)CC1 | 0.38 | 10 | ·
COc1ccccc1NC(=O)CSc1nnc(CSc2nc(C)cc(C)n2)o1 | 0.46 | 5 | ·
C=CCOC(=O)C(C#N)c1nc2ccccc2nc1N1CCN(Cc2ccc3c(c2)OCO3)CC1 (stereo unspecified) | -3.2* | · | 0.063*
Cc1c(C(=O)Nn2cnnc2)oc2ccccc12 | 0.21 | · | ·
COc1ccc(Cc2nnc(SCC(=O)N3CCCC(C)C3)o2)cc1 (stereo unspecified) | 0.38 | 1 | ·
c1ccc(-c2c(-c3ccccc3)n(Cc3ccco3)c3ncnc(NCCCn4ccnc4)c23)cc1 | -3.9* | · | ?
Cc1cccc(NC(=O)c2cc([N+](=O)[O-])ccc2NCC2CCCO2)n1 (stereo unspecified) | -2.2 | 2 | ·
O=C1N/C(=C/c2ccc(N3CCOCC3)o2)C(=O)N1c1cccc(Cl)c1 | -4.9* | 15 | 0.039*
CCN1C(=O)CC(C(=O)NCCc2ccc(S(N)(=O)=O)cc2)SC1=Nc1ccc(OC)cc1 (stereo unspecified) | 0.37 | 11 | ·
O=[N+]([O-])c1ccc(O)c2cccnc12 | -0.23 | 8 | ·
CCCC(=O)N1CCN(c2ccc(NC(=O)c3cccs3)cc2)CC1 | 2.7* | 10 | 0.086
CC(C)(C)c1ccc(C2C3=C(CCCC3=O)NC3=C2C(=O)c2ccccc23)cc1 (stereo unspecified) | -1.1 | · | ·
SMILES | ROMK primary | Biofilm kill mix | ROMK hit retest
COc1ccc2cnnc(SCC(=O)Nc3ccc(C(=O)O)cc3)c2c1OC | -0.019 | 21 | ·
COc1ccc(NC(=O)CSc2ncnc3c2cnn3Cc2ccccc2)cc1OC | -0.0099 | · | ·
CSc1ccc(/C=C(\C#N)C(=O)NC2CCCCC2)cc1 | -2.5* | 9 | 0.054*
Cc1cc(/C=C2\SC(=Nc3ccc(F)cc3)NC2=O)c(C)n1-c1ccc(S(N)(=O)=O)cc1 | 3.3* | · | 0.085
CC(C)n1cnc2c(N(C)c3ccccc3)nc(N(CCN(C)C)Cc3ccccc3)nc21 | · | 20 | 0.052*
COc1ccc(N/N=C(\C#N)C(N)=O)cc1 | · | 15 | ·
CC(C)(C)c1cc(C(=O)NCc2cc(F)cc3c2OCOC3)n(Cc2ccccc2)n1 | · | 19 | 0.08
CCCCN1C(=O)/C(=C/C=C2\SCCN2C)SC1=S | -3.3* | -8 | 0.052*
Cn1cccc1/C=C1\Cc2ccccc2C1=O | -1.1 | 24 | ·
Cc1cc(C)cc(N2C(=O)CC(N(C(=O)c3ccco3)c3cc(C)cc(C)c3)C2=O)c1 (stereo unspecified) | 0.89 | · | ·
CC1CCCCC1NC(=O)/C(C#N)=C/c1ccc2c(c1)OCCO2 (stereo unspecified) | -2.4 | -4 | ·
CCCCn1c(=NC(=O)c2cccnc2)c(C#N)cc2c(=O)n3cccc(C)c3nc21 | 0.75 | · | ·
Cc1ccc(CS(=O)(=O)Cc2ccc(C(=O)NCc3cccs3)o2)cc1 | -0.48 | 10 | ·
O=C(NCC(O)CO)c1ccc2[nH]c3ccccc3c2c1 (stereo unspecified) | · | 12 | 0.077
COc1ccccc1OC(=O)CN1C(=O)c2ccccc2C1=O | 0.58 | · | ·
Cc1ccc(SCC(=O)Nc2cc(C)on2)cc1 | -0.72 | · | ·
CCCNC(=O)c1ccc(SCC(=O)N(CC)CC)c([N+](=O)[O-])c1 | -0.11 | 10 | ·
O=C(CSc1ncn[nH]1)NC1CCCc2ccccc21 (stereo unspecified) | 0.56 | -4 | ·
C=CCn1c(COc2cccc(C)c2C)nnc1SCC(=O)N1CCN(c2ccccc2)CC1 | · | 2 | 0.054*
N#CC(c1nc2ccccc2nc1N1CCCC1)S(=O)(=O)c1ccccc1 (stereo unspecified) | -1.4 | · | ·
O=c1c2ccccc2nc(-c2ccccc2)n1CCCN1CCOCC1 | -0.16 | · | ·
Cc1ccc(CSCCNC(=O)CN(c2ccccc2)S(C)(=O)=O)cc1 | -0.11 | 7 | ·
